Reference: ChEMBL document CHEMBL3997766, “Synthesis and pre-clinical studies of new amino-acid ester thiazolide prodrugs” (Eur J Med Chem, 2017)

Key:
Rattus norvegicus [1] = assay: Neurotoxicity in Sprague-Dawley rat assessed as decreased activity at 1000 mg/kg administered via oral gavage as single dose after 4 to 24 hrs; format: toxicity, organism-based; conditions: in vivo
In short: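 Three groups of 10 rats (5M/5F) received a single dose by oral gavage of 100, 300 or 1000 mg/kg, and an untreated group served as control. Clinical signs of CNS effects were recorded at 4 and 24 h after treatment.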

Rattus norvegicus [2] = assay: Toxicity in Sprague-Dawley rat assessed as decrease in urine specific gravity at 30 to 75 mg/kg administered as oral gavage qd for 28 consecutive days followed by 2 weeks recovery period measured on day 43; format: organism-based; conditions: in vivo, 336 h
In short: (§1)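 Sub-acute study in Sprague-Dawley rats dosed orally with a suspension at 10, 30 and 75 mg/kg once daily for 28 consecutive days. Four groups of up to 30 rats each (15M/15F).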

Rattus norvegicus [3] = assay: Toxicity in Sprague-Dawley rat assessed as decrease in absolute kidney weight at 75 mg/kg administered as oral gavage qd for 28 consecutive days measured on day 29; format: organism-based; conditions: in vivo; in short: as §1
Plasma = assay: Drug metabolism in Sprague-Dawley rat assessed as tizoxanide level in plasma administered via oral gavage qd for 28 consecutive days; format: ADME
In short: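 In a sub-acute study, Sprague-Dawley rats were dosed once daily for 28 consecutive days at 10, 30 or 75 mg/kg, given as a yellow suspension. There were four groups of up to 30 rats each (15M/15F) to assess systemic exposure.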

Rattus norvegicus [4] = assay: Toxicity in Sprague-Dawley rat assessed as mixed cell inflammation in stomach at 75 mg/kg administered as oral gavage qd for 28 consecutive days followed by 2 weeks recovery period by microscopic method; format: organism-based; conditions: in vivo, 336 h; in short: as §1
Rattus norvegicus [5] = assay: Toxicity in Sprague-Dawley rat assessed as eosinophilic cytoplasmic bodies in leukocytes of duodenum at 75 mg/kg administered as oral gavage qd for 28 consecutive days followed by 2 weeks recovery period by microscopic method; format: organism-based; conditions: in vivo, 336 h; in short: as §1
Canis familiaris = assay: Toxicity in Beagle dog assessed as organ weight up to 25 mg/kg, po administered as gelatin capsule once daily for 28 days; format: organism-based, Canis lupus familiaris; conditions: in vivo, 672 h
In short: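 Sub-acute study in Beagle dogs dosed orally by gelatin capsule at 5, 15 and 25 mg/kg once a day for 28 consecutive days.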

## CC(C)(C)[C@H](N)C(=O)Oc1ccccc1C(=O)Nc1ncc([N+](=O)[O-])s1.Cl
Rattus norvegicus [1]
  Activity: Toxic
Rattus norvegicus [2]
  Activity: Toxic
Rattus norvegicus [3]
  Activity: Toxic
Plasma
  Drug metabolism: Dose-dependent effect
Rattus norvegicus [4]
  Activity: Non-Toxic
Rattus norvegicus [5]
  Activity: Non-Toxic
Canis familiaris
  Activity: Non-Toxic
